Screening data deposited in PubChem BioAssay by several laboratories.
A selection: hits, their analogues and other compounds. The true share with any hit is near 1.2%.
TNAP act DEA: human TNAP enzyme activators, primary screen, biochemical, luminescent, intermediate phosphate acceptor level | Alkaline phosphatase, tissue-nonspecific isozyme (Homo sapiens), P05186 | purified TNAP, CDP-star luminescence, 100 mM DEA, 30 min; active compounds read high; scale: 0 levamisole-inhibited, 1 vehicle-only enzyme | activation factor at 20 µM | 64,000 tested, under 10 active | AID 813, 2007;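 active = activation factor of at least 2 at 20 µM, relative to controls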
MMP-13 inhibitor: human MMP13 inhibitors, primary screen, biochemical, FRET peptide cleavage; MMP-13 fTHP FRET cleavage, Mca fluorescence; inhibition, % at 4 µM; 65,000 compounds, 0.07% hits;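 active = inhibition above the mean of compound-free control plate wells plus 3 SD, cut at about 14% in these data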;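 also: 0% = DMSO wells and 100% = wells with reference MMP-13 inhibitor after basal subtraction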
Ec RNAP inh: E. coli RNAP inhibitors, biochemical; E. coli RNA polymerase, fluorescence transcription assay; inhibition, %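 (tested at 10 µM)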; 62,000 compounds, 0.2% hits; AID 559, 2006; in the data active = inhibition above about 20%;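 also: 0% = enzyme without compound and 100% = no enzyme blank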
SK-BR-3 tox 24h: SK-BR-3 proliferation inhibitors, primary screen, cell-based, human, 24 h; SK-BR-3 viability, CellTiter-Glo ATP luminescence; active compounds read low; viability, % at 10 µM; 41,000 compounds, 0.47% hits; AID 847, 2007;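 active = viability at or below the median of all test compounds minus 3 SD, in both replicates if run twice, cut at about 45% in these data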;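 also: 100% = median untreated cell wells and 0% = median positive control drug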
HER2 expr 66K: inhibitors of Her2 protein expression, primary screen, SKBR-3 cells, AlphaScreen, 66K library; Receptor tyrosine-protein kinase erbB-2 (Homo sapiens), P04626; HER2 level % of control, % at 10 µM; AID 645, 2007; SKBR-3 HER2 protein level, 18-24 h; active compounds read low; 65,000 compounds, 0.69% hits;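 active = HER2 level under 5% of the carrier-only control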;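 also: 100% = DMSO carrier and 0% = 500 nM PU-H71 HSP90 inhibitor; lower value means stronger loss of Her2 protein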
AP complement: alternative complement pathway inhibitors, primary screen, biochemical, ELISA, human serum, orthogonally pooled compounds; LPS-coated ELISA, C3 deposition; tested in compound mixtures; inhibition, % at 5 µM; 62,000 compounds, 0.08% hits; AID 1235, 2008;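 active = inhibition above 30% in each of the two pooled mixtures holding the compound, so the lower value exceeds 30%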;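 also: 0% = serum in Mg-EGTA without compound and 100% = EDTA serum blank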
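Medium: diluted human serum in Mg2+-EGTA GVB++. Assay system: human serum complement alternative pathway, C3 deposition onto LPS. Also added: Plate-bound LPS. Technique: Anti-C3 ELISA, OD 450 nm. Measure: percent inhibition. Incubation: 1 h at 37 °C. Dosing: 5 µM each compound, pools of ten, 50 µM per pool.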
An asterisk follows results filed as active; · = no result shown.

SMILES | TNAP act DEA | MMP-13 inhibitor | Ec RNAP inh | SK-BR-3 tox 24h | HER2 expr 66K | AP complement
Cn1c(=O)cc(OCC(=O)N2CCC(N3CCCCC3)CC2)c2ccccc21 | 0.8 | 8 | 2 | · | 109 | 17
O=C(CSc1nc2cc(Cl)ccc2s1)c1ccco1 | 0.9 | 6 | 6 | 72 | -1.4* | 14
Cc1ccc(-n2c(C)cc(C(=O)OCC(=O)N(CC(C)C)C3CCS(=O)(=O)C3)c2C)cc1 (centres undefined) | 0.9 | -7 | 4 | · | 107 | 11
CN1C(=O)c2ccc(C(=O)NC3CCCCC3)cc2C1=O | 0.9 | 5 | 6 | · | 102 | 41*
COC(=O)CSC1=C(C#N)C(c2ccc(F)cc2)CC(=O)N1 (centres undefined) | 0.8 | 5 | 21* | · | 83 | 2
Cc1nnc(SCC(=O)c2c(N)n(C)c(=O)n(C)c2=O)n1Cc1ccccc1 | 1 | -8 | -3 | · | -33* | 22
CCOC(=O)c1c(NC(=O)CSc2n[nH]c(N)n2)sc(CC)c1C | 1.1 | 4 | -2 | · | -33* | 14
O=C(NCc1ccc2c(c1)OCO2)c1cccnc1 | 0.9 | 6 | 6 | 108 | 112 | 6
CC(=O)Nc1cc(OC(C)=O)c2nonc2c1OC(C)=O | 0.9 | -3 | 3 | 2.2* | -6.9* | 25
CCCOC(=O)CN1C(=O)c2ccccc2C1=O | 0.9 | -6 | -2 | 91 | 92 | 21
Cc1nn(C(=O)c2cccnc2)c(C)c1C | 1 | 0 | 8 | 90 | 108 | -7
COc1ccc(Cl)cc1NC(=O)CCN1CCN(c2ccccc2C)CC1 | 0.9 | 8 | 13 | · | 86 | 0
CCOc1ccc(N2C(=O)CC(N)C2=O)cc1 (centres undefined) | 0.9 | -2 | · | 110 | 153 | ·
Cc1ccc(C)c(-n2nnnc2Sc2nnnn2-c2ccccc2)c1 | 0.9 | -1 | 1 | · | -11* | 13
CCOc1ccc(-c2n[nH]c(C)c2Oc2ccccc2OC)c(O)c1 | 1.1 | 2 | 0 | 77 | 86 | 8
Cc1cccc(-c2nnc3n2N=C(c2ccccc2)CS3)c1 | 0.8 | -4 | 9 | 104 | 174 | ·
Cc1ccc2c(c1)CCCN2C(=O)c1c(C)noc1C | 1 | -3 | 13 | 125 | 122 | 9
Cc1ccc(-c2noc(CCC(=O)N3CCCc4ccccc43)n2)cc1 | 0.9 | 2 | 7 | 68 | 108 | 5
O=C(COc1ccc(S(=O)(=O)N2CCc3ccccc32)cc1Cl)NCc1ccccn1 | 0.9 | 4 | 7 | 88 | 116 | -9
COc1ccc(CC(=O)Nc2ccc(-c3noc(-c4cc(OC)c(OC)c(OC)c4)n3)cc2)cc1 | 1 | -3 | 6 | · | 109 | 9
Clc1ccc2oc(-c3ccccn3)nc2c1 | 0.9 | -20 | 9 | 111 | 103 | 38*
CC1(C)Cc2ccccc2C(N)=C1C#N | 0.9 | · | 2 | 81 | 106 | -18
O=C1C(C2=C(O)c3ccccc3C2=O)=Nc2ccccc21 | 0.9 | -2 | 10 | · | -16* | 2
CCCCN(CCCC)S(=O)(=O)c1ccc(C(=O)Nc2nnc(COC)o2)cc1 | 0.8 | -2 | 6 | 56 | -17* | 11
O=S(=O)(CCOc1ccccc1)c1nc2ccccc2[nH]1 | 0.9 | 1 | 9 | 81 | 73 | 7
O=C(c1cccn2c(=O)c3ccc(Cl)cc3nc12)N1CCN(Cc2ccc3c(c2)OCO3)CC1 | 1 | -6 | -1 | · | 105 | 6
Cc1ccccc1-n1nc2c(c1NC(=O)c1cc3ccccc3oc1=O)CS(=O)C2 (centres undefined) | 0.9 | -4 | 6 | 91 | 85 | -10
